# Compound activity deposited in PubChem BioAssay by several laboratories.
# Rows were chosen to be rich in hits. Some 2.2% of all compounds tested hit in one or more screens of this group.
# FLuc act counter: FLuc activators, initial screening, artefact control for FLuc-dependent activation tests, biochemical, ATPlite luminescence | ATPlite luciferase biochemical, 10 min; 0 = ATP-free wells, 1 = DMSO control | activation factor at 10 µM | 200,000 tested, under 10 active | AID 1027, 2008;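 active = luciferase activation factor, scaled between plate controls, of at least 2 with compound at 10 µM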
# Target sequence (P08659 whole entry, looked up): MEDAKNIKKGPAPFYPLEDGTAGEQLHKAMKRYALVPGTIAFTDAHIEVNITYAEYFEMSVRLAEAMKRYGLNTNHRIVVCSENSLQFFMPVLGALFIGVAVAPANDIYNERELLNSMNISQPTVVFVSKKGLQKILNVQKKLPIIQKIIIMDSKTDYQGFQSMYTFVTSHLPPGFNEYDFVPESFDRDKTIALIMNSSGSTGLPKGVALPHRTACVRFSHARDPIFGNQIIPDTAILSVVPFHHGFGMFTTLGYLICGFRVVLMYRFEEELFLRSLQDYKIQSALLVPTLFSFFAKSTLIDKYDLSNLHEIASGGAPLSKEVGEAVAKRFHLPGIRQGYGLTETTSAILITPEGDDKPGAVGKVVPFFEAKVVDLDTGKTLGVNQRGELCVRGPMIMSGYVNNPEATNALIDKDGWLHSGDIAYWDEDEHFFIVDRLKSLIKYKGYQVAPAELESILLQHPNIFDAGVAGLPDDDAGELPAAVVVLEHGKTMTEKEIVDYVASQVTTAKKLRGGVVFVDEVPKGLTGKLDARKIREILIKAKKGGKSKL
#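 Assay system – cell-free luciferase reagent · Medium – PBS-based ATP solution · Dosing – test compounds dosed from 2 mM stocks in 100% DMSO · Timing – 10 min, room temperature · Technique – light output (luminescence) · Measure – luminescence gain marking luciferase activators · Controls – No-ATP low control, compound-free enzyme-plus-ATP high control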
# STAT3 inh: IL-6 driven STAT3 reporter inhibitors, primary screen, U3A cells, luciferase, luminescence, MLSCN library; inhibition, % at 5.5 µM; IL-6 STAT3-luciferase reporter; host cell line lacks STAT1; 0.89% of 190,000 active;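 active = inhibition above the mean inhibition across all screened compounds plus 3 SD, cut at about 44% in these data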;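 also: 0% = DMSO only wells and 100% = 100 µM nifuroxazide control wells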
# FLuc inh counter: firefly luciferase enzyme inhibitors, primary screen, artefact control for luciferase-based inhibitor screens, biochemical, luminescence, ATPLite; Luciferin 4-monooxygenase (Photinus pyralis), P08659; 10 min; inhibition, % at 10 µM; 1.5% of 200,000 active;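 active = inhibition above about 50% when tested at 10 µM, limit read from the data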
# HSP90 inh: HSP90 inhibitors, primary screen, cell lysate, luminescence; Heat shock protein HSP 90 (rabbit reticulocyte lysate; luciferase refolding); Rabbit reticulocyte lysate, luciferase refolding luminescence, 3 h; inhibition, % at 5.6 µM; 0.91% of 290,000 active; AID 1789, 2009;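 active = inhibition above the screen-wide mean plus 3 SD, computed separately per campaign, cut at about 16% in these data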;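 also: 0% = DMSO wells and 100% = 60 µM geldanamycin wells; inhibitors lower the luminescence because luciferase stays unfolded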
# PPC-1+TRAIL kill: compounds killing PPC-1 cancer cells with TRAIL present, primary screen, TRAIL potentiator project, ATPLite luminescence, uHTS; PPC-1 cells + TRAIL, ATPLite viability luminescence; 0.41% of 220,000 active; cell killing (% activity), % at 4 µM or 5 µM; AID 1443, 2008;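 active = cell killing above 50% in the first pass at 4 µM, then a duplicate retest at 5 µM averaging 50% or more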;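 also: plate controls were cells with TRAIL plus DMSO for no effect and medium-only wells lacking cells for full effect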
# TRAIL sens C8: viability loss with TRAIL in NB7+C8 cells, primary screen, TRAIL sensitizer project, cell-based, ATPlite luminescence | inhibition (viability loss, TRAIL sensitization), % at 10 µM | 1% of 360,000 active | AID 624354, 2012;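 active = compounds causing at least 50% loss of cell viability in the single-dose screen, relative to plate controls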
# The depositor's hits bear a star; . = no result shown; ! = a repeat was not active.
SMILES,FLuc act counter,STAT3 inh,FLuc inh counter,HSP90 inh,PPC-1+TRAIL kill,TRAIL sens C8
O=C(c1cnc(Cl)c(Cl)c1)N1CCN(S(=O)(=O)c2ccc3ccccc3c2)CC1,.,.,.,.,.,48*
Cc1cccc(/C(N)=N/OC(=O)c2cccs2)c1,0.1,-7,90*,-4,24,41
CCOC(=O)N1CCN(C(=O)CSc2ccc(-c3ccc(OC)cc3)nn2)CC1,0.4,6,58*,-1,32,20
O=C1c2ccccc2C(=O)c2c(NCc3cccnc3)cccc21,0.9,32,8,0,15,7
CCN1CCN(Cc2ccc(NC(=O)c3ccc(C)c(/C=C/c4cnc(Nc5cc(N6CCNCC6)nc(C)n5)cn4)c3)cc2C(F)(F)F)CC1,.,.,.,-5,.,63*!
O=C(c1ccccc1)C1C(=O)c2ccccc2C1=O,1,-2,-3,2,-8,13
Cc1cc(C)nc(SCC(=O)Nc2ccnc3ccccc23)n1,1,86*,-2,9,10,11
CCOC(=O)c1sc2nc(-c3cccnc3)ccc2c1N,0.2,11,77*,2,42,59*
CCCOc1ccc(/C=N/Nc2ccccn2)cc1OC,0.4,1,58*,1,25,31
COc1ccc(NC(=S)Nc2ncccc2C)cc1OC,0.9,22,9,-2,5,-12
Cc1ccnc(NC(=O)c2cc3ccccc3oc2=O)c1,0.5,10,54*,0,28,11
CCOc1ccc(C(=O)NCCC(=O)N2CCC3(CC2)NCCc2[nH]cnc23)cc1OCC,.,.,.,-2,.,-21
CCN(C[C@H]1N[C@@](C)(C(=O)OC)[C@H]2C(=O)N(C)C(=O)[C@@H]12)S(=O)(=O)c1ccc(-c2ccccc2)cc1,.,.,.,.,.,1
Cc1[nH]nc2nc(SCC(=O)NCCC3=CCCCC3)n(-c3ccc(Br)cc3)c(=N)c12,.,.,.,4,.,80*
O=C1c2ccccc2NC(c2ccccc2)N1/N=C/c1ccccc1 (configuration not stated),1,18,3,2,36,55*
Cc1ccc(C(=O)Oc2oc(-c3ccccc3)nc2C=Nc2ccc(N(C)C)cc2)cc1,0.7,9,32,9,56*,32
COCc1nn2c(N)c(-c3ccccc3)cnc2c1-c1ccccc1,.,.,.,-2,.,51*
O=C1CCCCC1Nc1ccc([N+](=O)[O-])cc1 (configuration not stated),.,.,.,.,.,-13
COc1cc(/C=N/Nc2ccccc2)ccc1O,.,.,.,3,.,-15
CCOc1ccc(C(=O)Nc2ccc3c(c2)OCCO3)cc1OC,0.4,-4,60*,-3,31,36
O=C(COC(=O)c1ccccc1)c1ccc(Br)cc1,0.4,9,56*,-1,15,3
CC(C)(C)c1ccc(OCc2ccc(C(=O)N/N=C/c3ccc(O)c(O)c3)cc2)cc1,1,-7,-1,17*,2,24
CC(C)CC(=O)Nc1cccc(-c2cn3ccsc3n2)c1,0.5,3,48,-2,34,11
CN(C)S(=O)(=O)c1ccc(-c2cn3ccccc3n2)cc1,0.3,1,74*,5,46,60*
CN(C)c1ccc(C=c2c3cc([N+](=O)[O-])ccc3n3c2cc(-c2ccccc2)[n+]3C)cc1,.,.,.,.,.,76*
CCn1cc(CN2CCCC(CNC(=O)COc3ccccc3OC)C2)c(C)n1 (configuration not stated),.,.,.,-1,.,2
Cc1ccc(CS(=O)(=O)c2ncc(Cl)c(C(=O)Nc3nnc(C(C)C)s3)n2)cc1,.,.,.,3,.,83*
O=C(O)CC1Cc2ccccc2C1C(=O)O (configuration not stated),.,.,.,.,.,2
c1ccc(-c2cn3ccccc3n2)cc1,.,.,.,.,.,43
Cc1nc(/C(N)=N/OC(=O)c2c(-c3ccccc3Cl)noc2C)cs1,.,.,.,-4,-3,-11
